Here are results for 48 sequences from the EternaBench riboswitch data.

The data set deals with MS2 coat protein. Description: apparent Kd, MS2 coat protein; higher = weaker binding; RNA-MaP array; FMN 200 µM where present. Put shortly: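 Designs on Illumina sequencing-chip clusters, transcribed by stalled E. coli RNA polymerase, were exposed to SNAP-549-labelled MS2 coat protein in doubling steps from 0.7 or 1.5 nM up to 3 µM, without and then with constant ligand. The buffer held 100 mM Tris-HCl pH 7.5, 80 mM KCl, 4 mM MgCl2, BSA, DTT, yeast tRNA and Tween-20. Apparent Kd values are medians of filtered per-cluster binding-curve fits to green signal normalised to red-channel RNA signal and control-cluster median Fmax.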

Setting [1] is: designed as: ON switch for flavin mononucleotide, no ligand.
The mark [2] stands for this setting: ligand present: flavin mononucleotide, designed as: ON switch for flavin mononucleotide.
Where [3] appears, read: designed as: OFF switch for flavin mononucleotide, no ligand.
Where [4] appears, read: ligand present: flavin mononucleotide, designed as: OFF switch for flavin mononucleotide.

With “ACAUGAGGAUCACCCAUGUCUUUAUCCGAUUCUUCAUUUACGUAGGAUAUCGUCUAUACUAUCAUCGAGAAGGACGUUCUUUAA”, the “apparent Kd” value under setting [1] came out at 17.6 nM and the “apparent Kd” value under setting [2] is 15.9 nM.

For “CGAGUCGGUUGCCCUGCAGUACAUGAGGAUCACCCAUGUCGGAGAAGGUGCACAAAGGAAUCGGGCAAGGAUAUCCGGCGUGAA”, the “apparent Kd” value came out at 8.21 nM under setting [3] and 7.98 nM under setting [4].

Turning to “GCACGGUAAGUGAGGAUAUACCUCUGGAUACAGAGGUAGAAGGCACAUGAGGAUCACCCAUGUUCCAGCCGUGC”, the “apparent Kd” value was 17.9 nM under setting [3] and 74.8 nM under setting [4].

For “GGAUCUUGGGUCAGGAUAUGCUGAUAUUUUUGUCAGCAGAAGGGACAUGAGGAUCACCCAUGUGCUUGGUUUUG”, the “apparent Kd” value reads like this: under setting [3], 11.2 nM; under setting [4], 21.8 nM.

Consider “CGCAUGCGUAGUAUUAGUUGCUGACAGGAUAUGACAUGAGGAUCACCCAUGUGAAUUAAGAAGAGUCAGAAGGGUCACGUUGCG”, for which the “apparent Kd” value runs as follows: under setting [3], 11.6 nM; under setting [4], 10.6 nM.

On to “GUAUGGAGUACAGGAUAUGUAAGUUUUAAGUGUAUUGGUUAUUACUUAACAACAGAAGGGUAUUACAUGAGGAUCACCCAUGUA”, for which the “apparent Kd” value by setting is: under setting [1], 13.4 nM; under setting [2], 11 nM.

On to “CAUAACGGCUGAGGAUAUUGAAUGUGCGUGGACAUGAGGAUCACCCAUGUUCAAGAAGGCAGCAAUUUACUUGGGUCUACCCGC”, for which the “apparent Kd” value is, setting by setting: under setting [3], 40.9 nM; under setting [4], 309 nM.

Turning to “AUGGUGCAGGUACAGGAUAUGUUGCUCGUAACAUGAGGAUCACCCAUGUACCUAUGAGAUUAAAUGCAGAAGGGUGCACACCACG”, the “apparent Kd” value is, setting by setting: under setting [1], 784 nM; under setting [2], 62.7 nM.

Turning to “AAAAAACAUGAGGAUCACCCAUGUAAAAAAAAUGGAGGAUAUUGGAAAAAAAAAAAAAAACGAGAAGGCUAAAAAA”, the “apparent Kd” value reads like this: under setting [1], 84.4 nM; under setting [2], 71.1 nM.

Regarding “GGUCCAUAAUGAGGAUAUGGCACCUUAUUGGUGCCAGAAGGCAUGUCUAUAGACAUGAGGAUCACCCAUGUAAUAAAUUGGACC”, the “apparent Kd” value under setting [1] turned out to be 435 nM and the “apparent Kd” value under setting [2] came to 43.3 nM.

“GGAUGACACAGUCAUCCAAUACGAACAUGAGGAUCACCCAUGUAGGAUAUGCUACUCAAAGAGUAGCAGAAGGACAUGUGCCUU”: the “apparent Kd” value by setting is: under setting [3], 39.1 nM; under setting [4], 257 nM.

Turning to “CACGUCCUCACAGGAUAUGCUGGACUUUGUCCAGCAGAAGGGUGAAACAUGAGGAUCACCCAUGUUAGGACGUGUAUAUUUAAU”, the “apparent Kd” value came to 86.7 nM under setting [1] and 625 nM under setting [2].

“AUCAGCUCGUCAGGAUAUACGUCACUGCGUCAGCAGUGUGGUAAGAUCACAUGAGGAUCACCCAUGUAGAAGGGACGAGCUUAU”: the “apparent Kd” value runs as follows: under setting [3], 13.8 nM; under setting [4], 260 nM.

As to “UGGUACUAGGGAGGAUAUGGGAUGAUACAUGAGGAUCACCCAUGUUUAAGAAUGCCGAGAGGCAACUAGAAGGCCCUAGUACCU”, the “apparent Kd” value is, setting by setting: under setting [1], 448 nM; under setting [2], 174 nM.

As to “GGGUACAUCGGAGGAUAUCAUGUAAAUACAUGAGGAUCACCCAUGUCGAUGGAGACAUCGGAGAUGGAGAAGGCCGAUGUACCG”, the “apparent Kd” value under setting [1] was found to be 538 nM and the “apparent Kd” value under setting [2] was 102 nM.

For the sequence “CGUGCGUAUGUGAGGAUAUGCUGGUCCUUGGCUCGGCAGAAGGCACAUGAGGAUCACCCAUGUGGUGUCGUACC”, the “apparent Kd” value amounted to 21.9 nM under setting [3] and 58.6 nM under setting [4].

As to “GCGUAUGAAAAUAUGUCUGAGGGCAGAAGGCACAUGAGGAUCACCCAUGUAACGAUCUCUUCAAGUGAGGAUAUGUGCUCAUUG”, the “apparent Kd” value was 31.8 nM under setting [3] and 113 nM under setting [4].

With “UUGAACAUAGGAUAUAGUUGUUUGUACAUGAGGAUCACCCAUGUUAUGUAUGUUUUGUUUCUAGAAGGAUGUUGAU”, the “apparent Kd” value amounted to 37.7 nM under setting [3] and 32.3 nM under setting [4].

In the case of “GUGGCUGUUAGGCUUGCGUCGGCGACAGAAGGCCAACAUGAGGAUCACCCAUGUACAAAGACCAUGGAGGAUAUGUUGCCAAUG”, the “apparent Kd” value is, setting by setting: under setting [1], 58.2 nM; under setting [2], 7.54 nM.

With “CCGAGGCUAGGAUAUUGACGAUAAUACAUGAGGAUCACCCAUGUGAGUCGUGUAUGCGCGCAAGAAGGAGUAAUAA”, the “apparent Kd” value was determined as 14 nM under setting [3] and 17.6 nM under setting [4].

For “CUUUUACAUGAGGAUCACCCAUGUUAUGGCGGGUCAGGAUAUAGAUCGGAUGCGUUCUGUCUAGAAGGGACAUGUU”, the “apparent Kd” value under setting [1] is 52.2 nM and the “apparent Kd” value under setting [2] is 33.4 nM.

For the sequence “AGGAGACAUGAGGAUCACCCAUGUGCACGGUGAAGAGGAUAUGUGCGUGGAGAGACACGGACAGAAGGCUUAAGAA”, the “apparent Kd” value under setting [1] stood at 65.3 nM and the “apparent Kd” value under setting [2] came to 33 nM.

With “AUGCUUUUUGUAGGAUAUACAUACGGUACGUAUGUAGAAGGACAUGAGGAUCACCCAUGUAAAUUAUUAUUAAAUAUCAUACUU”, the “apparent Kd” value is, setting by setting: under setting [3], 12.7 nM; under setting [4], 12.2 nM.

Regarding “AACGCGUCAGGAUAUAGCGUAAUUUAGGUAGUACGACCAUACUAGAAGGGACAUGAGGAUCACCCAUGUGGGUA”, the “apparent Kd” value is 212 nM under setting [3] and 118 nM under setting [4].

Turning to “UGUUGUAUUACAGGAUAUCUAGUAUAUUUAUUUAGAGAAGGGUAUUCACAUGAGGAUCACCCAUGUAUAUACGAGGAAGUUGUG”, the “apparent Kd” value came out at 41.1 nM under setting [1] and 40.2 nM under setting [2].

As for “GUCAGCUCGAGAGGAUAUACAACACUGCUUCGGCAGUGUAUUAAGAUCACAUGAGGAUCACCCAUGUAGAAGGCACGAGCUGAU”, the “apparent Kd” value runs as follows: under setting [3], 9.31 nM; under setting [4], 89.2 nM.

Take “GGAGAUUACUCAGGAUAUCGCUAGACCGACAUGAGGAUCACCCAUGUGGGUGACGCGGUGGGCUACGAGAAGGGAGAAGUGCCC”: the “apparent Kd” value under setting [3] was determined as 11.5 nM and the “apparent Kd” value under setting [4] is 11.7 nM.

In the case of “UUGGACGUCGUAGGAUAUGUAGGAUAUUCCUACAUGAGGAUCACCCAUGUUGACAUGGAAGAAGGACACAAGGACGAUGUCCAU”, the “apparent Kd” value came to 664 nM under setting [1] and 15.8 nM under setting [2].

Turning to “CCUAUGUGAGGAUAUGGUGUUGGCCACAGGGAAAAGGUCCUCCAGAAGGCACAUGAGGAUCACCCAUGUCGUGA”, the “apparent Kd” value amounted to 84.6 nM under setting [3] and 158 nM under setting [4].

In the case of “UCGUAUACACAAGGAUAUCAAUGAUUUGUGGAUCCUACAUGAGGAUCACCCAUGUUUUUAUAUUUUGAGAAGGUGUAGUGUCUU”, the “apparent Kd” value by setting is: under setting [1], 417 nM; under setting [2], 608 nM.

Turning to “UUUUUUAUCGUAGGAUAUAGGUUGAAUAAUAGACUAGAAGGACGUGACAUGAGGAUCACCCAUGUUUUUUAAGUGUCGAAGUGU”, the “apparent Kd” value turned out to be 26.9 nM under setting [1] and 25.7 nM under setting [2].

Take “GGUACUCAAAGAGUACCAAUACGAACAUGAGGAUCACCCAUGUAGGAUAUGCUACAAAAGGAGUAGCAGAAGGACAUGUGCCUA”: the “apparent Kd” value by setting is: under setting [3], 13 nM; under setting [4], 60.8 nM.

“GGUCCCUACGCACAGGAUAUUCUUUUGGCAACAUGAGGAUCACCCAUGUGUGCCGAUCAUGGUUAGAAGAAGGGUGGUAGGGACC”: the “apparent Kd” value amounted to 20.6 nM under setting [1] and 15.7 nM under setting [2].

With “AUAUCUUGUCAAGGAUAUGUUGUAUUGAUCUGAAAACAUGAGGAUCACCCAUGUAUACGGUGGGAACAGAAGGUGAAUGUAGAA”, the “apparent Kd” value is, setting by setting: under setting [3], 532 nM; under setting [4], 674 nM.

Regarding “CAGCCCUGAGGAUAUCCACCCUCGUACAUGAGGAUCACCCAUGUCUCCCUCUGGGCUUUCGGAGAAGGCAGGUAUC”, the “apparent Kd” value is, setting by setting: under setting [3], 69 nM; under setting [4], 58.5 nM.

Consider “CGGGUCUGAGGAUAUCCAUCUUCAUACAUGAGGAUCACCCAUGUUUACCUUUGGGUUUCUGGAGAAGGCAGUUUUC”, for which the “apparent Kd” value is, setting by setting: under setting [3], 48.3 nM; under setting [4], 73 nM.

Take “UGUGUGAGACAGGAUAUGCCAGAUGUAUUACUGGUAGAAGGGUCUACAUGAGGAUCACCCAUGUGGCCGGCCGG”: the “apparent Kd” value was 27.1 nM under setting [3] and 61.8 nM under setting [4].

Regarding “GUUAGUUAAGGAUAUACAGGGAGCUGCGGCGUCUCGCCGCAACAUGAGGAUCACCCAUGUAGAAGGUGACCUUU”, the “apparent Kd” value is, setting by setting: under setting [3], 529 nM; under setting [4], 406 nM.

Consider “AAAUAAAGGACUAAGGAUAUAUCGCAUGACACAUGAGGAUCACCCAUGUGGUAACACAGAGGGUGAUAGAAGGUAGUCCACAAACA”, for which the “apparent Kd” value under setting [1] was 404 nM and the “apparent Kd” value under setting [2] was 75.8 nM.

In the case of “AUGGUGACGUAGAAGGGUGACAUGAGGAUCACCCAUGUGCCGAUAUUUCUCGAGAUAUGUCGGCCACAGGAUAUACGUACCAUC”, the “apparent Kd” value by setting is: under setting [1], 39.3 nM; under setting [2], 83.3 nM.

On to “UUUUUCUCAGGAUAUACAUGAGGAUCACCCAUGUAUAUUGAAGAUAAUACAUGGGAAUGUAGAAGGGAGCUCAU”, for which the “apparent Kd” value under setting [3] worked out at 109 nM and the “apparent Kd” value under setting [4] amounted to 115 nM.

As for “CAGGUAGACUGAGGAUAUACAGACCUAGUCUAUCUAGGUCAAGUCCUUACAUGAGGAUCACCCAUGUAGAAGGCAGUCUGCCUG”, the “apparent Kd” value under setting [3] worked out at 19.5 nM and the “apparent Kd” value under setting [4] came out at 52.7 nM.

“GAGUAGAUCCGAGGAUAUACAAUCCGGAAACGGUACAUGAGGAUCACCCAUGUAGAAGGCGGAUCUACAGGUACUAAAGUACCA”: the “apparent Kd” value is 6.24 nM under setting [3] and 8.12 nM under setting [4].

In the case of “AAGCGGGUCUUCAGGGUAAUGAACAUGAGGAUCACCCAUGUGCAGGAUAUGACGGAUCCGCACCGUCAGAAGGGCACUAAGUAC”, the “apparent Kd” value is, setting by setting: under setting [3], 24.6 nM; under setting [4], 69.9 nM.

On to “GAUGAUCGGUGAGGAUAUUUUAUAACGUUUUUGAAAGAAGGCACUGACAUGAGGAUCACCCAUGUGAGUCCUCAUCUUGAAAUA”, for which the “apparent Kd” value reads like this: under setting [3], 18 nM; under setting [4], 35.6 nM.

For the sequence “GGACGUCACAUGAACAUGAGGAUCACCCAUGUGAAAACACAUGAGGAUAUGGAUCCUAAUUGGAUCCAGAAGGCAUGGACGUCC”, the “apparent Kd” value runs as follows: under setting [1], 476 nM; under setting [2], 27.2 nM.

As to “CCGGAAAGGAAGGAUAUGCUAGACGAGAGUCUAGCAGAAGGUCCUACAUGAGGAUCACCCAUGUGGCCUCCCGG”, the “apparent Kd” value stood at 139 nM under setting [3] and 627 nM under setting [4].

Regarding “CCAUCAGCGAACGAUACGAUUGGACAUGAGGAUCACCCAUGUAGAAGGACAGGAGAAUAACGGCUGUAGGAUAUACAUUUAGUG”, the “apparent Kd” value under setting [3] amounted to 58.4 nM and the “apparent Kd” value under setting [4] came to 40.6 nM.

A word on the apparent Kd: it is a dissociation constant that holds for the conditions of the assay.
